In ChEMBL document CHEMBL3813686, “Biologically Active Acetylenic Amino Alcohol and N-Hydroxylated 1,2,3,4-Tetrahydro-β-carboline Constituents of the New Zealand Ascidian Pseudodistoma opacum” (J Nat Prod, 2016):
Converted amounts (≈) assume the structure as drawn. The source made the active and inactive calls. The calls are words filed in the database; no cut-off is given here.

Tests used:
Staphylococcus aureus [1] = assay: Antibacterial activity against Staphylococcus aureus ATCC 25923 after 16 hrs by resazurin dye based fluorescence assay; format: functional; details: ATCC 25923, 16 h
[2] = system: Mycobacterium tuberculosis; assay: Antibacterial activity against Mycobacterium tuberculosis H37Ra after 7 days by resazurin dye based fluorescence assay; format: functional; details: 168 h
Escherichia coli [3] = assay: Antibacterial activity against Escherichia coli ATCC 25922 after 16 hrs by resazurin dye based fluorescence assay; format: functional; details: ATCC 25922, 16 h
Escherichia coli [4] = assay: Antibacterial activity against Escherichia coli ATCC 25922 incubated overnight by microbroth-dilution method; format: functional
Outline: (§1)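 Mueller Hinton broth cultures were grown overnight at 37 °C with shaking at 200 rpm. Inoculum was adjusted to approximately 5 × 10^5 cfu/mL final, confirmed by retrospective plating. Compounds were dissolved in DMSO and tested in doubling dilutions, with untreated and DMSO controls. Plates were incubated overnight at 37 °C. Each concentration was run in triplicate on three separate occasions.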

[5] = system: Mycobacterium tuberculosis; assay: Antibacterial activity against Mycobacterium tuberculosis BSG001 incubated overnight by microbroth-dilution method; format: functional
Outline: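 M. tuberculosis H37Rv carrying a bacterial luciferase vector, grown 2 weeks at 37 °C (100 rpm) in Middlebrook 7H9 with ADC and glycerol. Assay medium was 7H9 without Tween or kanamycin. Compounds in DMSO were tested in doubling dilutions from 64 to 1 μg/mL, with untreated and DMSO controls, incubated overnight at 37 °C. Triplicate wells per concentration; three separate experiments.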

Staphylococcus aureus [6] = assay: Antibacterial activity against Staphylococcus aureus XEN36 incubated overnight by microbroth-dilution method; format: functional; outline: as §1
Staphylococcus aureus [7] = assay: Bactericidal activity against Staphylococcus aureus XEN36 incubated overnight by microbroth-dilution method; format: functional
Outline: (§2)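 Broth from the MIC wells (standard microbroth dilution, ~5 × 10^5 cfu/mL in Mueller Hinton broth) was transferred into fresh medium and incubated overnight at 37 °C, then scored for growth. Cell dilutions were also plated. MBC was taken as a reduction of at least 3 logs from the initial inoculum.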

[8] = system: Mycobacterium tuberculosis; assay: Bactericidal activity against Mycobacterium tuberculosis BSG001 incubated overnight by microbroth-dilution method; format: functional
Outline: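 Broth microdilution on luciferase-tagged M. tuberculosis H37Rv in 7H9 medium without Tween or kanamycin, using DMSO-dissolved compounds at 64–1 μg/mL (doubling) and incubating overnight at 37 °C. 5 μL from the MIC wells went into 195 μL fresh medium and was incubated overnight at 37 °C. Dilutions were also plated. MBC was taken as at least a 3-log drop from the initial inoculum.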

Escherichia coli [9] = assay: Bactericidal activity against Escherichia coli ATCC 25922 incubated overnight by microbroth-dilution method; format: functional; outline: as §2
Plasmodium falciparum = assay: Antiplasmodial activity against chloroquine-resistant Plasmodium falciparum FcB1/Columbia infected in erythrocytes assessed as inhibition of parasite growth after 48 hrs by 3H-hypoxanthine incorporation assay; format: functional, organism-based
Escherichia coli [10] = assay: Antibacterial activity against Escherichia coli after 24 hrs by broth macrodilution method; format: functional

SMILES: CCCCCCCCCCC[C@H](O)[C@H](C)N
- MIC (Staphylococcus aureus [1]): 33 µM (≈ 7.57 µg/mL)
- MIC [2]: 33 µM (≈ 7.57 µg/mL)
- MIC (Escherichia coli [3]): 33 µM (≈ 7.57 µg/mL)

SMILES: C=CCCC#CC#CCCCCCCC[C@H](O)CN
- MIC (Escherichia coli [4]): 170 µM
- MIC [5]: 85 µM
- MIC (Staphylococcus aureus [6]): 85 µM
- MBC (Staphylococcus aureus [7]): 32 µg/mL
- MBC [8]: 64 µg/mL
- MBC (Escherichia coli [9]): > 128 µg/mL

SMILES: C=CCCC#CC#CCCCCCCC[C@@H](CNC(=O)c1ccccc1)OC(=O)c1ccccc1
- Activity (Escherichia coli [4]): inactive
- Activity [5]: inactive
- Activity (Staphylococcus aureus [6]): inactive

SMILES: N=C(N)NCCCCC1NCCc2c1n(O)c1cc(Br)ccc21 (configuration not stated)
- MIC (Escherichia coli [4]): 106 µM
- MIC [5]: 106 µM
- MIC (Staphylococcus aureus [6]): 53 µM
- MBC (Staphylococcus aureus [7]): 53 µM
- MBC [8]: 106 µM
- MBC (Escherichia coli [9]): 106 µM
- IC50 (Plasmodium falciparum): 3.8 µM

SMILES: C=CCCCCCC/C=C\C[C@H](O)[C@H](C)N
- MIC (Escherichia coli [10]): 196 µM (≈ 44.2 µg/mL)

SMILES: CCCCC/C=C\C/C=C\CC/C=C/C[C@H](O)[C@H](C)N
- MIC (Escherichia coli [10]): 360 µM (≈ 101 µg/mL)

SMILES: CO[C@H]1/C=C/O[C@@]2(C)Oc3c(C)c(O)c4c(O)c(c(/C=N/N5CCN(C)CC5)c(O)c4c3C2=O)NC(=O)/C(C)=C\C=C\[C@H](C)[C@H](O)[C@@H](C)[C@@H](O)[C@@H](C)[C@H](OC(C)=O)[C@@H]1C [RIFAMPIN]
- MIC (Escherichia coli [4]): 8 µg/mL
- MIC [5]: 0.161 µg/mL
- MIC (Staphylococcus aureus [6]): 0.004 µg/mL
- MBC (Staphylococcus aureus [7]): 0.008 µg/mL
- MBC [8]: 0.161 µg/mL
- MBC (Escherichia coli [9]): 8 µg/mL
